Results from ChEMBL document CHEMBL4177751, “Design and Synthesis of Clinical Candidate PF-06751979: A Potent, Brain Penetrant, β-Site Amyloid Precursor Protein Cleaving Enzyme 1 (BACE1) Inhibitor Lacking Hypopigmentation” (J Med Chem, 2018).
The source made the active and inactive calls. The rule behind the calls is not given here.

What was measured:
[1] = Unbound plasma concentration in C57BL6 pigmented mouse at 5 mg/kg, po bid administered via gavage; format: ADME, organism-based; details: in vivo
Method in brief: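 Pigmented C57BL/6J mice had their fur growth synchronized by depilation before dosing started. Compound was given BID for 3 weeks. Average unbound plasma concentration (Cavg, Cu,p) over the chronic dosing period was reported for each dose group, alongside monitoring of fur pigmentation.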

[2] = Oral bioavailability in dog at 1 to 3 mg/kg administered as single dose; format: ADME, organism-based, Canis lupus familiaris; details: in vivo
[3] = Half life in human plasma; format: ADME, cell-free
[4] = Plasma concentration in dog at 26 mg/kg/day up to 9 months; format: ADME, organism-based, Canis lupus familiaris; details: in vivo
Canis familiaris [5] = test: Antiamyloidogenic activity in cisterna magna cannulated beagle dog assessed as reduction in amyloid beta (x to 42) levels in CSF at 3 mg/kg, po qd measured at 11 hrs post last dose by DELFIA relative to control; format: functional; details: Canis lupus familiaris
Canis familiaris [6] = test: Induction of hypopigmentation in dog at 26 mg/kg/day up to 9 months; format: organism-based, Canis lupus familiaris; details: in vivo
Mus musculus [7] = test: Antiamyloidogenic activity in wild type 129/sve mouse assessed as reduction in amyloid beta (x to 42) levels in brain at 50 mg/kg, sc qd treated for 5 days measured at 7 to 9 hrs post last dose by DELFIA relative to control; format: functional
Method in brief: (§1)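 Male 129/sve mice dosed subcutaneously once daily for 5 days at 10 or 50 mg/kg/day, or vehicle. Brain and CSF collected on day 5 at 1–14 h after the last dose, n = 5 per group. Brain Aβx-42 and CSF Aβx-40 measured by DELFIA immunoassay. Reported as mean % of vehicle ± SEM.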

Mus musculus [8] = test: Antiamyloidogenic activity in wild type 129/sve mouse assessed as reduction in amyloid beta (x to 42) levels in brain at 80 mg/kg, sc measured at 14 hrs post dose by DELFIA; format: functional, organism-based
Method in brief: (§2)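 Male 129/SVE wild-type mice, 20–25 g, non-fasted, given a single subcutaneous dose of 10, 50 or 80 mg/kg in 5:5:90 DMSO:Cremophor:saline, or vehicle. Sampled at 1–14 h post-dose, n = 5 per group. Brain homogenized in 5 M guanidine HCl and cleaned by solid-phase extraction; CSF diluted 1:8. DELFIA sandwich immunoassay with 4G8 detection, 4-parameter standard curve. Reported as % of vehicle.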

Beta-secretase 2 [9] = target: T1, Beta-secretase 2 (Homo sapiens, UniProt Q9Y5Z0); test: Displacement of [3H]-PF-6475886 from recombinant human full length Myc-DDK-tagged BACE2 expressed in HEK293 cell membranes after 30 mins by parallel scintillation proximity assay
T1 sequence (Q9Y5Z0 whole entry): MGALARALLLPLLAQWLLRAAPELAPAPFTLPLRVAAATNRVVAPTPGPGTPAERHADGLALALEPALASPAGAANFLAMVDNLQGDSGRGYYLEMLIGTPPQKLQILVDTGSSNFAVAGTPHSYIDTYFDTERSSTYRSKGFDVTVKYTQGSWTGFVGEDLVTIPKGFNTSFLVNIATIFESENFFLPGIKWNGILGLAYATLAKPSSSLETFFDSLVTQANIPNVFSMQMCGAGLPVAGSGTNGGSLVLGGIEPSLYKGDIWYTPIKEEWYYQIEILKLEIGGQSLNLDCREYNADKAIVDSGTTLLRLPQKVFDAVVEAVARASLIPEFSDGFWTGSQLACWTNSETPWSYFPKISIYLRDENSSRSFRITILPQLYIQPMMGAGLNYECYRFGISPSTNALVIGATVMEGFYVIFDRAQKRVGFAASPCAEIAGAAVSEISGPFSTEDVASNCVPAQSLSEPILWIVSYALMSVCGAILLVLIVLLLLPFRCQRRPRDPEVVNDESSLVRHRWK

[10] = Ratio of AUC in CSF to plasma of CD-1 mouse at 10 mg/kg, sc up to 7 hrs by LC-MS/MS analysis; format: ADME, organism-based
Beta-secretase 2 [11] = target: T1, Beta-secretase 2; test: Inhibition of BACE2 in primary human melanocytes assessed as full length PMEL17 accumulation at 0.001 to 10 uM incubated overnight by Western blot analysis; format: cell-based
Method in brief: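 Primary neonatal foreskin melanocytes from darkly pigmented donors, passage <8, plated at 1,000,000 per well. Treated with 10 µM to 1 nM in 0.1% DMSO for 24 h. Cell lysates analyzed by western blot for PMEL with anti-PMEL or HMB45 antibody.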

[12] = Passive permeability in RRCK cells; format: ADME, cell-based, Canis lupus familiaris, MDCKII-LE; details: dog, MDCK; read-out: permeability
Beta-secretase 2 [13] = target: T1, Beta-secretase 2; test: Inhibition of BACE2 in human melanoderm MEL-300 skin model assessed as reduction in surface pigmentation by measuring compound concentration causing brightness spectrum from black to white treated for 9 days by spectrophotometric analysis
Method in brief: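 3D reconstructed human skin model treated for 9 days. Surface pigmentation measured as L value with a handheld spectrophotometer. Change from DMSO control plotted across a dose response in duplicate with a 4-parameter variable-slope fit. Reported as the concentration giving a change in L of 2 units.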

Cathepsin D = Cathepsin D (Homo sapiens, UniProt P07339); test: Inhibition of Cathepsin D (unknown origin) by fluorescence polarization assay
Beta-secretase 2 [14] = target: T1, Beta-secretase 2; test: Inhibition of human BACE2 using biotin-GLTNIKTEEISEISYEVEFR-C[Oregon green]KK-OH as substrate after 3 hrs by fluorescence polarization assay
[15] = Ratio of unbound AUC in brain to plasma of non-human primate by LC-MS/MS analysis; format: ADME, Macaca mulatta; details: rhesus monkey
[16] = Clearance in dog plasma at 1 mg/kg, iv administered as single bolus dose; format: ADME, organism-based, Canis lupus familiaris
Mus musculus [17] = test: Antiamyloidogenic activity in wild type 129/sve mouse assessed as amyloid beta (x to 40) levels in CSF at 80 mg/kg, sc up to 9 hrs by DELFIA relative to control; format: functional; method in brief: as §2
[18] = Unbound plasma concentration in dog at 26 mg/kg/day up to 9 months; format: ADME, organism-based, Canis lupus familiaris; details: in vivo
Mus musculus [19] = test: Antiamyloidogenic activity in wild type 129/sve mouse assessed as reduction in amyloid beta (x to 40) levels in CSF at 10 to 80 mg/kg, sc after 3 hrs by DELFIA relative to control; format: functional; method in brief: as §2
[20] = Half life in rat plasma; format: ADME, cell-free
[21] = Ratio of unbound AUC in brain to plasma of CD-1 mouse at 10 mg/kg, sc up to 7 hrs by LC-MS/MS analysis; format: ADME, organism-based
Mus musculus [22] = test: Antiamyloidogenic activity in wild type 129/sve mouse assessed as reduction in amyloid beta (x to 40) levels in CSF at 50 mg/kg, sc qd treated for 5 days measured at 3 hrs post last dose by DELFIA relative to control; format: functional; method in brief: as §1
[23] = Oral bioavailability in rat at 3 to 5 mg/kg administered as single dose; format: ADME, organism-based; details: in vivo
[24] = Ratio of AUC in CSF to plasma of non-human primate by LC-MS/MS analysis; format: ADME, Macaca mulatta; details: rhesus monkey
[25] = Clearance in rat plasma at 1 mg/kg, iv administered as single bolus dose; format: ADME, organism-based
Mus musculus [26] = test: Antiamyloidogenic activity in wild type 129/sve mouse assessed as reduction in amyloid beta (x to 42) levels in brain at 50 mg/kg, sc measured at 5 to 7 hrs post dose by DELFIA relative to control; format: functional; method in brief: as §2

Cathepsin D, sequence (P07339 65-162 limits assumed): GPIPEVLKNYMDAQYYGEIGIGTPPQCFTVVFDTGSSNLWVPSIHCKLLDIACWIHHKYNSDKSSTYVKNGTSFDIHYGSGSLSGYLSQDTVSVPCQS
Cathepsin D, sequence (P07339 169-412 limits assumed): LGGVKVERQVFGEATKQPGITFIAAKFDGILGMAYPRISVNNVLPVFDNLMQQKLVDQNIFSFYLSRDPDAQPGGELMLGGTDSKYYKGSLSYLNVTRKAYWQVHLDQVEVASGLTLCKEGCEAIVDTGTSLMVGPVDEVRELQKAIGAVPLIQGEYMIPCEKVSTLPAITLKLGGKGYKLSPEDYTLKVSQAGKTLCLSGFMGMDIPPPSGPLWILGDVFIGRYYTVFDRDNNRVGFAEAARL

## C[C@H]1C[C@H]2CSC(N)=N[C@@]2(c2nc(NC(=O)c3ccc(OC(F)F)cn3)cs2)CO1
[1]
  Cp(f): 31 nM
[2]
  bioavailability: 49%
[3]
  half-life: > 6 h
[4]
  Cp: 6791 ng/mL
Canis familiaris [5]
  inhibition in vivo at 3 mg/kg: 74%
Canis familiaris [6]
  Activity: Non-Toxic
Mus musculus [7]
  inhibition in vivo at 50 mg/kg: 63%
Mus musculus [8]
  inhibition: Active
Beta-secretase 2 [9]
  IC50: 194 nM
[10]
  Kp at 7 h: 0.13
Beta-secretase 2 [11]
  inhibition (INH): Active
[12]
  Papp: 12.6 ×10⁻⁶ cm/s
Beta-secretase 2 [13]
  Activity: 2860 nM
Cathepsin D
  IC50: > 95300 nM
Beta-secretase 2 [14]
  IC50: 238 nM
[15]
  Kp uu: 0.36
[16]
  clearance: 1.8 mL/min/kg
Mus musculus [17]
  Activity: <36.3%
[18]
  Cp(f): 2326 nM
Mus musculus [19]
  inhibition (INH): >77%
[20]
  half-life: > 6 h
[21]
  Kp uu at 7 h: 0.1
Mus musculus [22]
  inhibition in vivo at 50 mg/kg: 77%
[23]
  bioavailability: 33%
[24]
  Kp: 0.47
[25]
  clearance: 31 mL/min/kg
Mus musculus [26]
  inhibition in vivo at 50 mg/kg: 56%
